≈ marks a conversion by molar mass, not a printed value.
Tests used:
[1] = test system: Raji; assay: Cytotoxicity against human Raji cells after 72 hrs by Cell Titre Glo assay; assay type: cell-based
Outline: (§1)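 Human cells grown to 80% confluence were plated in 384-well format and received compound dilutions by pin tool. After 72 h at 37 °C in 5% CO2, viability was measured by CellTiter-Glo luminescence.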

[2] = test system: BJ; assay: Cytotoxicity against human BJ cells after 72 hrs by Cell Titre Glo assay; assay type: cell-based; outline: as §1
[3] = test system: Trypanosoma brucei rhodesiense; assay: Antitrypanosomal activity against bloodstream forms of wild type Trypanosoma brucei rhodesiense STIB900 after 70 hrs by Alamar Blue assay; assay type: functional, organism-based; details: STIB900, 70 h
Outline: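 T. b. rhodesiense STIB 900 was cultured in MEM with Earle's salts and Baltz supplements (0.2 mM 2-mercaptoethanol, 1 mM Na-pyruvate, 0.5 mM hypoxanthine, 15% heat-inactivated horse serum). 2000 bloodstream forms per well were exposed to serial drug dilutions for 70 h at 37 °C in humidified 5% CO2. Resazurin followed for 2–4 h, read by fluorescence (ex 536/em 588 nm). IC50 came from sigmoidal curves by linear regression.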

[4] = test system: HEK293; assay: Cytotoxicity against HEK293 cells after 72 hrs by Cell Titre Glo assay; assay type: cell-based; details: Homo sapiens, HEK293, 72 h; outline: as §1
[5] = test system: HepG2; assay: Cytotoxicity against human HepG2 cells after 72 hrs by Cell Titre Glo assay; assay type: cell-based; details: HepG2, 72 h; outline: as §1
[6] = Half life in human liver microsomes; assay type: ADME, Microsome
Outline: (§2)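 Liver microsomes (human: pooled from 200 mixed-gender donors; mouse: female […]) were diluted in 0.1 M potassium phosphate, pH 7.4, with EDTA, then spiked from a 2 mM DMSO/acetonitrile compound stock. Reactions were started with cofactor solutions A+B and kept at 37 °C with shaking. Samples at 0, 0.5, 1, 2 and 4 h were quenched with cold methanol containing 10 μM warfarin and analysed by UPLC-MS (SIR). k = −2.303 × slope of log peak-area ratio versus time; t1/2 = 0.693/k.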

[7] = test system: Trypanosoma brucei gambiense; assay: Antitrypanosomal activity against Trypanosoma brucei gambiense STIB930 after 70 hrs by Alamar Blue assay; assay type: functional, organism-based; details: STIB930, 70 h
Outline: (§3)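 T. b. gambiense strains were grown in HMI-9 with 15% heat-inactivated FBS and 5% human serum. 10000 trypanosomes per well were seeded into serial drug dilutions and held 70 h at 37 °C in humidified 5% CO2. Resazurin was then added for a further 4–6 h, and fluorescence was read (ex 536/em 588 nm). IC50 was taken by linear regression from sigmoidal dose-inhibition curves.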

[8] = Half life in mouse liver microsomes; assay type: ADME, Microsome; outline: as §2
[9] = Permeability of the compound at pH 7.4 by PAMPA; assay type: ADME; details: PAMPA, read-out: permeability
Outline: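 Compound (10 mM DMSO stock) was diluted in system solution buffer pH 7.4 and placed in the donor chamber of a PAMPA sandwich whose membrane was coated with GIT lipid. Acceptor buffer filled the acceptor chamber, and the assembly was stirred for 30 min. Donor and acceptor UV spectra (250–500 nm) were compared with a reference to give the permeability coefficient. Run in triplicate.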

[10] = Kinetic solubility of the compound in PBS buffer at pH 7.4 after 18 hrs by UV spectrophotometric analysis; assay type: physicochemical; details: for solubility kinetic at 18 h: PBS buffer, pH 7.4, read-out: Kinetic_solubility
Outline: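 Compound from a 10 mM stock was added to PBS pH 7.4 and left 18 h at room temperature. The suspension was filtered, and the filtrate was mixed 1:1 with 1-propanol. Solubility was derived from UV spectrum AUC (250–500 nm) relative to a 1-propanol/PBS reference. Run in triplicate.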

[11] = Kinetic solubility of the compound in PBS buffer at pH 3.0 after 18 hrs by UV spectrophotometric analysis; assay type: physicochemical; details: read-out: Kinetic_solubility
[12] = Permeability of the compound at pH 3.0 by PAMPA; assay type: ADME; details: read-out: permeability
[13] = test system: Trypanosoma brucei brucei; assay: Antitrypanosomal activity against Trypanosoma brucei brucei 221 after 48 hrs by Cell Titre Glo assay; assay type: functional, organism-based; details: Trypanosoma brucei, 221, 48 h
Outline: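 Bloodstream-form parasites grown in HMI-9 with 10% heat-inactivated FBS, 10% Serum Plus and penicillin/streptomycin at 37 °C, 5% CO₂, to 1 × 10⁶ cells/mL. Diluted to 1 × 10⁴ cells/mL, then dosed with a DMSO dilution series by pin transfer. Incubated 48 h at 37 °C, 5% CO₂. Viability read by CellTiter-Glo luminescence. EC₅₀ from a variable-slope sigmoidal fit. Mean of six replicates, errors as 95% CI.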

[14] = test system: Trypanosoma brucei gambiense; assay: Antitrypanosomal activity against Trypanosoma brucei gambiense KO48 after 70 hrs by Alamar Blue assay; assay type: functional, organism-based; details: KO48, 70 h; outline: as §3
[15] = test system: Trypanosoma brucei gambiense; assay: Antitrypanosomal activity against Trypanosoma brucei gambiense DAL 898R after 70 hrs by Alamar Blue assay; assay type: functional, organism-based; outline: as §3

Compound Cc1ccc(-c2nc3ccccc3s2)cc1NC(=O)c1cc([N+](=O)[O-])c(N2CCNCC2)cc1Cl has an EC50 [1] greater than 25000 nM, an EC50 [2] of 14500 nM and an EC50 [3] of 7 nM. It also gave an EC50 [4] greater than 25000 nM, an EC50 [5] greater than 25000 nM and a half-life [6] greater than 4 h. It also gave an EC50 [7] of 2 nM, a half-life [8] greater than 4 h and a Papp [9] of 4 ×10⁻⁶ cm/s. The solubility kinetic at 18 h [10] was 0.08 µM (≈ 0.0406 µg/mL), the solubility kinetic at 18 h [11] was 1.15 µM (≈ 0.584 µg/mL) and the Papp [12] was 0.6 ×10⁻⁶ cm/s.

Compound CN1CCN(c2cc(Cl)c(C(=O)Nc3cccc(-c4nc5ccccc5s4)c3)cc2[N+](=O)[O-])CC1 has an EC50 [1] of 14500 nM, an EC50 [2] greater than 25000 nM and an EC50 [3] of 210 nM. It also gave an EC50 [4] of 14200 nM, an EC50 [5] of 8600 nM and a half-life [6] of 3.3 h. The EC50 [7] was 160 nM, the half-life [8] was 0.81 h and the Papp [9] was 366 ×10⁻⁶ cm/s. For the same compound, the EC50 [13] was 110 nM, the Kinetic_solubility ([10]; buffer, pH 7.4, 18 h, BLD = below limit of detection) was “BLD” and the solubility kinetic at 18 h [11] was 46 µM (≈ 23.4 µg/mL). The Papp [12] was 108 ×10⁻⁶ cm/s.

Compound Cc1ccc(-c2nc3ccccc3s2)cc1NC(=O)c1cc([N+](=O)[O-])c(N2CCN(C)CC2)cc1Cl has an EC50 [1] greater than 25000 nM, an EC50 [2] greater than 25000 nM and an EC50 [3] of 11 nM. The EC50 [4] was greater than 25000 nM, the EC50 [5] was greater than 25000 nM and the half-life [6] was 1.6 h. The EC50 [7] was 1 nM, the half-life [8] was 1.3 h and the Papp [9] was 74 ×10⁻⁶ cm/s. The EC50 [13] was 41 nM, the solubility kinetic at 18 h [10] was 0.7 µM (≈ 0.365 µg/mL) and the solubility kinetic at 18 h [11] was 0.56 µM (≈ 0.292 µg/mL). For the same compound, the Papp [12] was 60 ×10⁻⁶ cm/s.

Work on O=C(Nc1cccc(-c2nc3ccccc3s2)c1)c1cc([N+](=O)[O-])ccc1Cl yielded an EC50 [1] greater than 27000 nM, an EC50 [2] greater than 27000 nM and an EC50 [3] of 160 nM. The EC50 [14] was 170 nM, the EC50 [4] was greater than 27000 nM and the EC50 [5] was greater than 25000 nM. It also gave a half-life [6] of 1 h, an EC50 [7] of 110 nM and a half-life [8] of 0.18 h. It also gave a Papp [9] of 12 ×10⁻⁶ cm/s, an EC50 [13] of 190 nM and a solubility kinetic at 18 h [10] of 0.58 µM (≈ 0.238 µg/mL). It also gave an EC50 [15] of 200 nM, a solubility kinetic at 18 h [11] of 0.51 µM (≈ 0.209 µg/mL) and a Papp [12] of 51 ×10⁻⁶ cm/s.

Reference: ChEMBL document CHEMBL2321751, “Optimization of chloronitrobenzamides (CNBs) as therapeutic leads for human African trypanosomiasis (HAT)” (J Med Chem, 2013)
